In paper PMC10568112 (Journal of Pharmaceutical Analysis, 2023):
Where two headings read alike, the source gives them in different places.

Legend:
[1] = system: carboxylesterase of gut microbiota; assay type: in vitro ADME, Balb/c mice; settings: for inhibition rate of tyrosol production: 120 min, SNZ 10 μg/mL, vs control group
How it was run: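 Gut bacteria incubations were set up as for the microbial metabolism assay, with test compound at a final 10 μg/mL. The carboxylesterase inhibitor BNPP was added at 1, 5 or 10 mM; cultures without BNPP served as control. Incubation was at 37 °C for 0, 15, 30, 60, 90 and 120 min. Inhibition of tyrosol production at 120 min was expressed relative to control.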

[2] = Pharmacokinetics after oral SNZ in normal Balb/c mice and pseudo-germfree; assay type: in vivo; settings: oral SNZ 109.2 mg/kg; for Cmax / half-life / Tmax: Balb/c, mouse, po, 109.2 mg/kg; for Cmax / half-life / Tmax / AUC(0−t) / AUC(0−∞): plasma, mean
[3] = Tissue distribution after oral SNZ in tumor bearing mice; assay type: in vivo, Balb/c mice; settings: 20 min after oral SNZ 109.2 mg/kg; for tissues in which the metabolite is distributed: tumor mice
How it was run: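 Three tumour-bearing mice per group, conventional or PGF, were fasted overnight and dosed orally at 109.2 mg/kg. After 20 min they were anaesthetised with 20% urethane and PBS-perfused. Organs and tumour were homogenised in 3 volumes of PBS. 100 μL homogenate was mixed with 300 μL methanol containing glipizide (100 ng/mL), vortexed 1 min and centrifuged at 14,000 rpm for 10 min. Supernatant was analysed by HPLC-MS/MS.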

[4] = Pharmacokinetics after oral SNZ in tumor mice and PGF tumor mice; assay type: in vivo, Balb/c mice; settings: oral SNZ 109.2 mg/kg
[5] = system: gut microbiota (intestinal bacteria incubation system); test: Metabolism of SNZ by intestinal bacteria in vitro; assay type: in vitro ADME, Balb/c mice; settings: SNZ 10 μg/mL; for course of metabolite content in intestinal bacteria incubation: 0-2 h
How it was run: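 Contents of male Balb/c intestine were mixed 1:30 (w/v) in anaerobic medium, kept under N2 and pre-incubated 30 min at 37 °C. Test compound was present at a final 10 μg/mL, and inactivated bacteria medium served as negative control. Shaking at 37 °C, 200 rpm was done in two separate runs: 0, 1, 2, 6, 12 and 24 h, then 0, 15, 30, 60, 90 and 120 min. Parent and metabolite contents were followed over time.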

[6] = tumor mice (column head Normal), plasma, mean
[7] = PK parameters in PGF could not be fitted

SMILES	Cmax ([2]; normal Balb/c mice) [ng/mL]	half-life ([2]; t1/2, normal Balb/c mice) [min]	Tmax ([2]; normal Balb/c mice) [min]	AUC(0−t) ([2]; normal Balb/c mice) [µg/L/min]	AUC(0−∞) ([2]; normal Balb/c mice) [µg/L/min]	amount detected in tumor tissue of tumor mice compared with PGF tumor mice [3]	tissues in which the metabolite is distributed [3]	AUC(0−t) [4, 6] [µg/L/min]	AUC(0−∞) [4, 6] [µg/L/min]	course of metabolite content in intestinal bacteria incubation [5]	further results
O=[N+]([O-])c1ccc(OP(=O)(O)Oc2ccc([N+](=O)[O-])cc2)cc1 [BNPP, bis-p-nitrophenyl phosphate]											effect on metabolic rate of SNZ by gut microbiota ([1]; BNPP 0, 1, 5 and 10 mM): inhibited in a dose-dependent manner; inhibition rate of tyrosol production ([1]; BNPP 1 mM): 81.5%; inhibition rate of tyrosol production ([1]; BNPP 5 mM): 93.1%; inhibition rate of tyrosol production ([1]; BNPP 10 mM): 100.0%; prolongation of SNZ metabolism compared with control group ([1]; BNPP 10 mM, within 120 min): approximately 60 min
OC[C@H]1O[C@@H](OCCc2ccc(O)cc2)[C@H](O)[C@@H](O)[C@@H]1O [Salidroside, salidroside]	257	90.8	44	33814.78	36004.16	a large amount	liver, kidney, stomach, small intestine, etc.	22373.93	23773.54	gradually decreased	Cmax ([2]; PGF mice): 82.7 ng/mL; half-life ([2]; t1/2, PGF mice): 14.2 min; Tmax ([2]; PGF mice): 16 min; AUC(0−t) ([2]; PGF mice): 3079.01 µg/L/min; AUC(0−∞) ([2]; PGF mice): 3205.99 µg/L/min; Cmax ([4]; Balb/c, mouse, plasma, po, 109.2 mg/kg, cmax, PGF tumor mice, mean): 75 ng/mL; half-life ([4]; Balb/c, mouse, plasma, po, 109.2 mg/kg, t1/2, PGF tumor mice, mean): 20.4 min; Tmax ([4]; Balb/c, mouse, plasma, po, 109.2 mg/kg, tmax, PGF tumor mice, mean): 18 min; AUC(0−t) ([4]; PGF tumor mice, plasma, mean): 2207.64 µg/L/min; AUC(0−∞) ([4]; PGF tumor mice, plasma, mean): 2452.12 µg/L/min; highest peak concentration of metabolite in intestinal bacteria incubation ([5]; peak at 15 min): 3.29 µg/mL
OCCc1ccc(O)cc1 [Tyrosol, tyrosol]	126	110	36	13158.45	13944.89	a large amount	liver, kidney, stomach, small intestine, heart, spleen, lung, colon, and other organs and tissues	8918.61	9833.89	increased gradually with incubation time	plasma concentration in PGF mice compared with normal group [2, 7]: lower than that in the normal group; plasma exposure in tumor mice compared with PGF tumor mice [4, 7]: significantly higher
